In ChEMBL document CHEMBL1240482, “Synthesis and antiproliferative evaluation of certain indeno[1,2-c]quinoline derivatives. Part 2” (J Med Chem, 2010):

Columns and labels:
Homo sapiens = organism: Homo sapiens; assay: Inhibition of human topoisomerase 2 assessed as decrease in pBR322 mobility on agarose gel at 10 uM by electrophoresis
In short: (§1)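 Enzyme preincubated with compound before DNA addition; reaction run 30 min at 37 °C and stopped with SDS. Products resolved on 1% agarose, stained with ethidium bromide, quantified by densitometry.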

[1] = Cell cycle arrest in human BT-483 cells assessed as accumulation at sub-G1 phase at 3 uM after 24 hrs by flow cytometry; assay type: functional, cell-based
In short: (§2)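 BT483 cells exposed to 0, 1, 3 or 10 μM for 24 h, then stained with propidium iodide and analysed for DNA content by flow cytometry. The subdiploid (sub-G1) peak, expressed as a percentage of the whole population, is scored as apoptotic.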

[2] = Cell cycle arrest in human BT-483 cells assessed as accumulation at sub-G1 phase at 1 uM after 24 hrs by flow cytometry; assay type: functional, cell-based; in short: as §2
[3] = Tmax in CD1 mouse at 20 mg/ kg, po; assay type: ADME, organism-based; set-up: dose 20 mg/ kg, route oral; conditions: in vivo
In short: (§3)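 Male CD-1 (Crl.) mice, 22-24 g, fasted 4 h before dosing; single oral gavage of 20 mg/kg as a suspension in 0.5% methylcellulose/water, 10 mL/kg. Cardiac-puncture plasma (K-EDTA) taken predose to 27 h, three mice per time point; LC-MS/MS quantification.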

Mus musculus [4] = assay: Toxicity to BALB/c mouse assessed as survival rate at 20 mg/kg, iv; assay type: organism-based; set-up: dose 20 mg/kg, route intravenous; conditions: in vivo
In short: (§4)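 Balb/C athymic nude mice (6-8 weeks, ~20 g) bearing subcutaneous BT483 breast xenografts (0.5 × 10^6 cells). Treatment began at ~500 mm3 tumour volume: cosolvent formulation diluted in 5% dextrose, iv at 10 or 20 mg/kg once daily for 14 days; controls received vehicle. 3 animals per group. Survival was assessed by Kaplan-Meier analysis at study end, p < 0.05.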

Mus musculus [5] = assay: Toxicity to BALB/c mouse assessed as change in glutamic oxalacetic transaminase at 20 mg/kg, iv; assay type: organism-based; set-up: dose 20 mg/kg, route intravenous; conditions: in vivo
In short: (§5)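 BALB/c mice, 3 per group, randomized by body weight (stratified). Dosed iv via tail vein at 10, 20 or 40 mg/kg in PEG 400/ethanol/water (20/20/60), once every 3 days for 2 weeks; solvent controls. Weighed throughout. After a 24 h fast, heart blood was drawn under ether; GOT, GPT, BUN and creatinine were measured on an analyzer. Liver and kidney taken for H&E.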

[6] = Mean retention time in CD1 mouse at 2 mg/ kg, iv; assay type: ADME, organism-based; set-up: dose 2 mg/ kg, route intravenous; conditions: in vivo
In short: (§6)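 Fasted male CD-1 (Crl.) mice, 22-24 g; single tail-vein bolus of 2.0 mg/kg in PEG400/ethanol/water (30/5/65), 10 mL/kg. Cardiac-puncture blood into K-EDTA at 0-27 h, three mice per time point; plasma analysed by LC-MS/MS after acetonitrile precipitation. Parameters calculated from mean plasma concentrations.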

Mus musculus [7] = assay: Toxicity to BALB/c mouse assessed as change in blood urea nitrogen at 20 mg/kg, iv; assay type: organism-based; set-up: dose 20 mg/kg, route intravenous; conditions: in vivo; in short: as §5
[8] = Volume of distribution at steady state in CD1 mouse at 2 mg/ kg, iv; assay type: ADME, organism-based; set-up: dose 2 mg/ kg, route intravenous; conditions: in vivo, read-out: Vdss; in short: as §6
DNA topoisomerase 1 = target: T1, DNA topoisomerase 1 (Homo sapiens, UniProt P11387); assay: Inhibition of human topoisomerase 1 assessed as decrease in pBR322 mobility on agarose gel by electrophoresis; in short: as §1
T1 sequence (P11387 whole entry): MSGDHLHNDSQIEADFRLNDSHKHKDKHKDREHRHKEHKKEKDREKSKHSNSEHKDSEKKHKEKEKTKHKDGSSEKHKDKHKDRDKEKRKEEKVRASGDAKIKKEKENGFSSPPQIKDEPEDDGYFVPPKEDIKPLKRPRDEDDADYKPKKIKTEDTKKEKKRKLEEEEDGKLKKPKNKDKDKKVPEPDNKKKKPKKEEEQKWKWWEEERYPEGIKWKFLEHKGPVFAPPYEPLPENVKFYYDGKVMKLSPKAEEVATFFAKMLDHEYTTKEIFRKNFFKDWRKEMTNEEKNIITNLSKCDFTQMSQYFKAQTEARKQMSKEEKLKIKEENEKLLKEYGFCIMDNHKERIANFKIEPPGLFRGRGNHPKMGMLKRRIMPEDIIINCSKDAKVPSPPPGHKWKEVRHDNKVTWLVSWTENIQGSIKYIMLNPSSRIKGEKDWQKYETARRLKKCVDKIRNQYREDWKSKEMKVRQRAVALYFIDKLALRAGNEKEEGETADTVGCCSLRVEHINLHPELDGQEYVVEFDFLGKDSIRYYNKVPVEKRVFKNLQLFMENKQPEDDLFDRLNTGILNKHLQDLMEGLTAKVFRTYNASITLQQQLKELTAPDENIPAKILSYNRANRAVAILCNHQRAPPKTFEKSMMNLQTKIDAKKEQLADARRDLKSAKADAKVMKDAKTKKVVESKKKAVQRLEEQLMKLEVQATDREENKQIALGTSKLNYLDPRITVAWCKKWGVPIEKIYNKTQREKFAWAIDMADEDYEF

[9] = Half life in CD1 mouse at 20 mg/ kg, po; assay type: ADME, organism-based; set-up: dose 20 mg/ kg, route oral; conditions: in vivo; in short: as §3
[10] = Apparent volume of distribution in CD1 mouse at 2 mg/ kg, iv; assay type: ADME, organism-based; set-up: dose 2 mg/ kg, route intravenous; conditions: in vivo, read-out: Vz; in short: as §6
Mus musculus [11] = assay: Toxicity to BALB/c mouse assessed as change in body weight at 20 mg/kg, iv; assay type: organism-based; set-up: dose 20 mg/kg, route intravenous; conditions: in vivo; in short: as §5
Mus musculus [12] = assay: Toxicity to BALB/c mouse assessed as survival rate at 10 mg/kg, iv; assay type: organism-based; set-up: dose 10 mg/kg, route intravenous; conditions: in vivo; in short: as §4
[13] = Inhibition of human topoisomerase 2 assessed as decrease in pBR322 mobility on agarose gel by electrophoresis; in short: as §1
[14] = Clearance in CD1 mouse at 2 mg/ kg, iv; assay type: ADME, organism-based; set-up: dose 2 mg/ kg, route intravenous; conditions: in vivo; in short: as §6
Mus musculus [15] = assay: Toxicity to BALB/c mouse assessed as change in glutamic pyruvate transaminase at 20 mg/kg, iv; assay type: organism-based; set-up: dose 20 mg/kg, route intravenous; conditions: in vivo; in short: as §5
[16] = Cmax in CD1 mouse at 20 mg/ kg, po; assay type: ADME, organism-based; set-up: dose 20 mg/ kg, route oral; conditions: in vivo; in short: as §3
A549 = assay: Cytotoxicity against human A549 cells after 48 hrs by MTT assay; assay type: functional; conditions: A549, 48 h
In short: (§7)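 Cells grown in DMEM with 10% FBS at 37 °C and 5% CO2, seeded at 5 × 10^3 per well and allowed 24 h before drug. Serial dilutions from DMSO stocks applied for 48 h. MTT (2 mg/mL in PBS) added for 2 h, formazan dissolved in DMSO, absorbance read at 570 nm. GI50 interpolated by linear regression from at least three points in the 20-80% range; three independent experiments.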

[17] = Cytotoxicity against human BT-483 cells after 48 hrs by MTT assay; assay type: functional; conditions: BT-483, 48 h; in short: as §7
[18] = Cell cycle arrest in human BT-483 cells assessed as accumulation at sub-G1 phase at 10 uM after 24 hrs by flow cytometry; assay type: functional, cell-based; in short: as §2
Detroit 551 = assay: Selectivity index, ratio of IC50 for human Detroit 551 cells to IC50 for human BT-483 cells; assay type: functional
[19] = Half life in CD1 mouse at 2 mg/ kg, iv; assay type: ADME, organism-based; set-up: dose 2 mg/ kg, route intravenous; conditions: in vivo; in short: as §6
HeLa = assay: Selectivity index, ratio of IC50 for human Detroit 551 cells to IC50 for human HeLa cells; assay type: functional
PC-3 = assay: Cytotoxicity against human PC3 cells after 48 hrs by MTT assay; assay type: functional; conditions: PC-3, 48 h; in short: as §7

Work on `COc1ccc2c(c1)/C(=N\OCCN1CCCC1)c1c-2c(O)nc2ccccc12` yielded an inhibition (Homo sapiens) of 60%, an Activity [1] of 58% and an Activity [2] of 43%. The Tmax [3] was 1 h, the Activity (Mus musculus [4]) was “Non-toxic” and the Activity (Mus musculus [5]) was “Non-toxic”. The MRT [6] was 1.1 h, the Activity (Mus musculus [7]) was “Non-toxic” and the Vd [8] was 12.3 L/kg. For the same compound, the IC50 (DNA topoisomerase 1) was 3.76 µM, the half-life [9] was 2.2 h and the Vd [10] was 25.5 L/kg. The Activity (Mus musculus [11]) was “Non-toxic”, the Activity (Mus musculus [12]) was “Non-toxic” and the IC50 [13] was 8.26 µM. For the same compound, the clearance [14] was 193 mL/min/kg, the Activity (Mus musculus [15]) was “Non-toxic” and the Cmax [16] was 63 ng/mL. It also gave a GI50 (A549) of 0.89 µM, a GI50 [17] of 0.79 µM and an Activity [18] of 88%. It also gave a RatioGI50 (Detroit 551) of 15.75, a half-life [19] of 1.5 h and a RatioGI50 (HeLa) of 54.09. The GI50 (PC-3) was 1.83 µM.
